Laboratory results taken from paper PMC3058531 (Biochemistry, 2010).
“Also recorded” adds a separate entry of the source. * marks the point of attachment. pNA = O=[N+]([O-])c1ccc(N*)cc1

Columns and labels:
[1] = target: T1, Southampton norovirus 3C protease (SV3CP) (Southampton virus, UniProt Q04544); assay: Chromogenic pNA peptide substrate cleavage, initial rates at 405 nm; format: biochemical; settings: compared with Ac-EFQLQ-pNA or other trial substrates; pH 8.5
How it was run: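 Recombinant SV3CP expressed in E. coli BL21(DE3) pLysS, self-excised from flanking sequences, purified by two cation-exchange steps. N-acetylated peptide-pNA substrates in DMSO, diluted into 100 mM Tris pH 8.5 with 5 mM β-mercaptoethanol (final substrate 0.1−3.0 mM, enzyme 0.1 mg/mL). A405 of samples read every 1 min for 10 min; initial rates gave KM, kcat and kcat/KM.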

[2] = target: T1, Southampton norovirus 3C protease (SV3CP); format: biochemical; settings: preincubation with millimolar concentrations of the inhibitor prior to addition of substrate; within the dead time of the experiment
[3] = Solubility of the inhibitor in protein buffer; format: physicochemical; settings: 10% DMSO had to be included in the buffer
[4] = tested on: Southampton norovirus 3C protease (SV3CP), Cys 139; assay: X-ray structure of the SV3CP-MAPI complex; format: binding; settings: cocrystal at 1.7 Å resolution, PDB 2IPH; crystals at pH 8.5
[5] = target: T1, Southampton norovirus 3C protease (SV3CP); assay: Mass spectrometry of the SV3CP-MAPI complex; format: binding; settings: single major protein peak at 20045 Da

T1 sequence (Q04544 1100-1280 limits assumed): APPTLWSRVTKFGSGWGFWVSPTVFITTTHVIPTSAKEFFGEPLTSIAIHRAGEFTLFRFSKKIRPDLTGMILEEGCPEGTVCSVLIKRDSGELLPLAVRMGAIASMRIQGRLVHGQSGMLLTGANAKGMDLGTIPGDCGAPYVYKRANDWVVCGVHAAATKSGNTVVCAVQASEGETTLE

Row | Substance | kcat/KM, kcat and KM comparison in words [1] | time to irreversible inactivation of the enzyme [2] | solubility (in words) [3] | covalent binding mode [4] | binding stoichiometry [5]
1 | Ac-DEFQLQ-pNA | had a kcat which was higher than that of Ac-EFQLQ-pNA although its proportionately higher KM meant that it was a slightly inferior substrate in terms of specificity constant | – | – | – | –
2 | Ac-EFQLQ-pNA | had the highest kcat/KM ratio; also recorded: the best substrate in terms of specificity constant (kcat/KM ratio) | – | – | – | –
3 | acetyl-Glu-Phe-Gln-Leu-Gln-X [MAPI] | – | < 30 s | essentially insoluble | the active site thiol of Cys 139 is bound covalently to the C-terminal Michael-acceptor extension of the inhibitor MAPI | one molecule of SV3CP plus one molecule of the inhibitor
